Data from ChEMBL document CHEMBL3763129 (Bioorg Med Chem Lett, 2016).
Activity calls are given as the source filed them. No cut-off for these calls is given here.

What was measured:
MIA PaCa-2 [1] = assay: Antiproliferative activity against human MIAPaCa2 cells assessed as cell viability at 10 uM after 48 hrs by MTS assay; type: functional, cell-based
[2] = Cytotoxicity against human MCF10A cells assessed as cell viability at 10 uM after 48 hrs by MTS assay; type: cell-based; conditions: mcf-10a
BXPC-3 [3] = assay: Antiproliferative activity against human BxPC3 cells assessed as cell viability at 10 uM after 48 hrs by MTS assay; type: functional, cell-based
ASPC1 [4] = assay: Antiproliferative activity against human AsPC1 cells assessed as cell viability at 10 uM after 48 hrs by MTS assay; type: functional, cell-based
ASPC1 [5] = assay: Antiproliferative activity against human AsPC1 cells assessed as cell viability at 0.01 to 10 uM after 48 and 72 hrs by MTS assay; type: functional, cell-based
BXPC-3 [6] = assay: Antiproliferative activity against human BxPC3 cells assessed as cell viability at 0.01 to 10 uM after 48 and 72 hrs by MTS assay; type: functional, cell-based
[7] = molecular target: Calmodulin-1 (Homo sapiens) (UniProt P0DP23); assay: Binding affinity to human calmodulin by isothermal titration calorimetry
[8] = molecular target: T1, Calmodulin/Proto-oncogene tyrosine-protein kinase Src (Homo sapiens) (UniProt P12931+P0DP23); assay: Inhibition of human CaM/Src kinase SH2 domain interaction assessed as apparent association of CaM-Src kinase SH2 domain at 10 fold excess compound concentration by isothermal titration calorimetry; type: protein assay
Procedure, shortened: (§1)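 ITC at 27°C: SH2 (0.02mM) premixed with compound in DMSO in cell, titrated with CaM (0.2mM, DMSO matched), 20µl per injection, 300 s spacing; both proteins dialyzed overnight in 10mM Bis-Tris pH6.5, 50mM NaCl, 1mM CaCl2, 0.1mM TCEP; recombinant proteins from E. coli, SUMO tag removed.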

[9] = molecular target: Proto-oncogene tyrosine-protein kinase Src (Homo sapiens) (UniProt P12931); assay: Binding affinity to Src kinase SH2 domain (unknown origin) at 25 uM by STD-NMR spectroscopy
Procedure, shortened: (§2)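 STD-NMR on recombinant SH2 (SUMO-fusion expressed in E. coli Rosetta2, Ni-purified, tag cleaved) in 100% D2O with trace DMSO-d6; 50 ms Gaussian saturation pulse, saturation and delay times 5.0 s, 16 scans with 720 averages; ligand/protein ratio 5:1 or 20:1 depending on compound.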

[10] = Cytotoxicity against human MCF10A cells assessed as cell viability at 0.01 to 10 uM after 48 and 72 hrs by MTS assay; type: cell-based; conditions: mcf-10a
MIA PaCa-2 [11] = assay: Antiproliferative activity against human MIAPaCa2 cells assessed as cell viability at 0.01 to 10 uM after 48 and 72 hrs by MTS assay; type: functional, cell-based
[12] = molecular target: T1, Calmodulin/Proto-oncogene tyrosine-protein kinase Src (Homo sapiens); assay: Inhibition of human CaM/Src kinase SH2 domain interaction assessed as apparent association of CaM-Src kinase SH2 domain at 25 fold excess compound concentration by isothermal titration calorimetry; type: protein assay; procedure, shortened: as §1
[13] = molecular target: Proto-oncogene tyrosine-protein kinase Src (Homo sapiens) (UniProt P12931); assay: Binding affinity to Src kinase SH2 domain (unknown origin) at 100 uM by STD-NMR spectroscopy; procedure, shortened: as §2
MIA PaCa-2 [14] = assay: Cytotoxicity against human MIAPaCa2 cells at 1 to 50 uM after 8 days by calcein-AM staining based fluorescence analysis; type: functional, cell-based
Procedure, shortened: (§3)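 3D microtumors: 10K MiaPaCa-2 cells in ice-cold HuBiogel (3 mg/ml), 2 mm beads polymerized 5 min at 37C, cultured up to 14 days in DMEM/10% FBS; compound 1–50 µM added every other day (final 5% FBS, 0.5% DMSO); media or DMSO controls; day 1, 7, 14 Calcein-AM (1.0µM) live imaging; proliferation by CellTiter Glo relative to DMSO; 6–8 beads/group.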

MIA PaCa-2 [15] = assay: Cytotoxicity against human MIAPaCa2 cells at 1 to 50 uM after 8 days by CellTiter Glo assay; type: functional, cell-based; procedure, shortened: as §3

Compound | Activity [7] | Ka [8] [×10⁶ /M] | Activity [9] | Ka [12] [×10⁶ /M] | Activity [13] | Activity (MIA PaCa-2 [1]) | Activity [2] | Activity (BXPC-3 [3]) | Activity (ASPC1 [4]) | Activity (ASPC1 [5]) | Activity (BXPC-3 [6]) | Activity [10] | Activity (MIA PaCa-2 [11]) | Activity (MIA PaCa-2 [14]) | Activity (MIA PaCa-2 [15])
COc1ccc(-c2n[nH]c(NC(=O)c3cccc(S(=O)(=O)N4CCc5ccccc54)c3)n2)cc1 | – | – | – | – | – | Active | Toxic | Active | Active | – | – | – | – | – | –
N#Cc1ccc(Cc2cnc(NC(=O)CCc3ccc4c(c3)OCO4)s2)cc1 | – | – | – | – | – | Active | Toxic | Active | Active | – | – | – | – | – | –
CC/C(=C(\c1ccccc1)c1ccc(OCCN(C)C)cc1)c1ccccc1 | – | – | – | – | – | Active | – | Active | Active | – | – | – | – | – | –
Cc1ccc(Cc2cnc(NC(=O)c3ccc(-n4ccnc4)cc3)s2)cc1 | – | – | – | – | – | Active | – | Active | Active | – | – | – | – | – | –

The next lines start with results.

Activity [7] | Ka [8] [×10⁶ /M] | Activity [9] | Ka [12] [×10⁶ /M] | Activity [13] | Compound | Activity (MIA PaCa-2 [1]) | Activity [2] | Activity (BXPC-3 [3]) | Activity (ASPC1 [4]) | Activity (ASPC1 [5]) | Activity (BXPC-3 [6]) | Activity [10] | Activity (MIA PaCa-2 [11]) | Activity (MIA PaCa-2 [14]) | Activity (MIA PaCa-2 [15])
inactive | 2.49 | Active | – | – | O=C(Nc1ccc(C(=O)O)cc1)Nc1ccc(-c2nc(N3CCOCC3)nc(N3CCOCC3)n2)cc1 | Active | Toxic | Active | Active | Active | Active | Toxic | Active | – | –
inactive | – | – | 2.03 | Active | OC[C@@H]1O[C@H](n2cnc3c(NCc4ccco4)ncnc32)[C@H](O)[C@@H]1O | Active | Toxic | Active | Active | Active | Active | Toxic | Active | – | –
inactive | – | – | – | – | O=C1COc2ccc(C(=O)/C=C/c3cc(F)cc4c3OCOC4)cc2N1 | Active | Toxic | Active | Active | – | – | – | – | Active | Active
inactive | – | – | – | – | Cc1nc2ccccn2c1-c1csc(Nc2ccc(C(=O)O)cc2)n1 | Active | Toxic | Active | Active | – | – | – | – | – | –
